The source made the active and inactive calls. The calls are words filed in the database; no cut-off is given here.
Experiments:
Avena sativa [1] = assay: Pre-emergence herbicidal activity against Avena sativa; type: functional, organism-based
Avena sativa [2] = assay: Herbicidal activity against Avena sativa under paddy conditions; type: functional, organism-based
Musca domestica = assay: Insecticidal activity against Musca domestica (house fly); type: functional, organism-based
Sagittaria latifolia [3] = assay: Post-emergence herbicidal activity against Sagittaria latifolia (broadleaf arrowhead); type: functional, organism-based
Convolvulaceae [4] = assay: Herbicidal activity against Convolvulaceae (morning glory family) under paddy conditions; type: functional, organism-based
Schoenoplectus acutus [5] = assay: Pre-emergence herbicidal activity against Schoenoplectus acutus (hardstem bulrush); type: functional, organism-based
Oryza sativa [6] = assay: Pre-emergence herbicidal activity against Oryza sativa (rice); type: functional, organism-based
Oryza sativa [7] = assay: Post-emergence herbicidal activity against Oryza sativa (rice); type: functional, organism-based
Abutilon theophrasti [8] = assay: Post-emergence herbicidal activity against Abutilon theophrasti (velvetleaf); type: functional, organism-based
Convolvulaceae [9] = assay: Post-emergence herbicidal activity against Convolvulaceae (morning glory family); type: functional, organism-based
Schoenoplectus acutus [10] = assay: Herbicidal activity against Schoenoplectus acutus (hardstem bulrush) under paddy conditions; type: functional, organism-based
Abutilon theophrasti [11] = assay: Pre-emergence herbicidal activity against Abutilon theophrasti (velvetleaf); type: functional, organism-based
Convolvulaceae [12] = assay: Pre-emergence herbicidal activity against Convolvulaceae (morning glory family); type: functional, organism-based
Tetranychus cinnabarinus = assay: Insecticidal activity against Tetranychus cinnabarinus (carmine spider mite); type: functional, organism-based
Echinochloa crus-galli [13] = assay: Pre-emergence herbicidal activity against Echinochloa crus-galli (barnyard grass); type: functional, organism-based
Rhizoctonia solani = assay: Fungicidal activity against Rhizoctonia solani at 500 ppm after 7 days by poisoned food technique; type: functional; conditions: 168 h, read-out: GI
How it was run: (§1)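 Cultures kept on potato dextrose agar. Each compound, dissolved in acetone, was added to potato dextrose agar at a final 500 ppm (w/v) (poisoned food technique). A disc cut from the periphery of a seven-day-old culture was inoculated onto each set. Control sets held potato dextrose agar only. The read-out is percentage inhibition of fungal growth relative to control.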

Avena sativa [14] = assay: Post-emergence herbicidal activity against Avena sativa; type: functional, organism-based
Sagittaria latifolia [15] = assay: Pre-emergence herbicidal activity against Sagittaria latifolia (broadleaf arrowhead); type: functional, organism-based
Spodoptera litura = assay: Insecticidal activity against Spodoptera litura; type: functional, organism-based
Oryza sativa [16] = assay: Herbicidal activity against Oryza sativa (rice) under paddy conditions; type: functional, organism-based
Echinochloa crus-galli [17] = assay: Post-emergence herbicidal activity against Echinochloa crus-galli (barnyard grass); type: functional, organism-based
Culex pipiens pallens = assay: Insecticidal activity against Culex pipiens pallens (mosquito) at 3 to 5 ppm; type: functional, organism-based
Echinochloa crus-galli [18] = assay: Herbicidal activity against Echinochloa crus-galli (barnyard grass) under paddy conditions; type: functional, organism-based
Schoenoplectus acutus [19] = assay: Post-emergence herbicidal activity against Schoenoplectus acutus (hardstem bulrush); type: functional, organism-based
Helminthosporium = assay: Fungicidal activity against Helminthosporium oryzae at 500 ppm after 7 days by poisoned food technique; type: functional; conditions: 168 h, read-out: GI; how it was run: as §1
Sagittaria latifolia [20] = assay: Herbicidal activity against Sagittaria latifolia (broadleaf arrowhead) under paddy conditions; type: functional, organism-based

SMILES	Activity (Avena sativa [1])	Activity (Avena sativa [2])	Activity (Musca domestica)	Activity (Sagittaria latifolia [3])	Activity (Convolvulaceae [4])	Activity (Schoenoplectus acutus [5])	Activity (Oryza sativa [6])	Activity (Oryza sativa [7])	Activity (Abutilon theophrasti [8])	Activity (Convolvulaceae [9])	Activity (Schoenoplectus acutus [10])	Activity (Abutilon theophrasti [11])	Activity (Convolvulaceae [12])	Activity (Tetranychus cinnabarinus)	Activity (Echinochloa crus-galli [13])	inhibition of growth at 500 ppm (Rhizoctonia solani)	Activity (Avena sativa [14])	Activity (Sagittaria latifolia [15])	Activity (Spodoptera litura)	Activity (Oryza sativa [16])	other results
Cc1ccc2[nH]c(CSc3nnc(-c4cccc(Cl)c4)n3N)nc2c1	inactive	inactive	inactive	inactive	inactive	inactive	inactive	inactive	inactive	inactive	inactive	inactive	inactive	inactive	inactive	71.2%	inactive	inactive	inactive	inactive	Activity (Echinochloa crus-galli [17]): inactive; Activity (Culex pipiens pallens): Active; Activity (Echinochloa crus-galli [18]): inactive; Activity (Schoenoplectus acutus [19]): inactive; inhibition of growth at 500 ppm (Helminthosporium): 82.5%; Activity (Sagittaria latifolia [20]): inactive
Clc1cccc(-c2nnc(SCc3nc4ccccc4[nH]3)o2)c1	inactive	inactive	inactive	inactive	inactive	inactive	inactive	inactive	inactive	inactive	inactive	inactive	inactive	inactive	inactive	69.4%	inactive	inactive	inactive	inactive	Activity (Echinochloa crus-galli [17]): inactive; Activity (Culex pipiens pallens): Active; Activity (Echinochloa crus-galli [18]): inactive; Activity (Schoenoplectus acutus [19]): inactive; inhibition of growth at 500 ppm (Helminthosporium): 89.7%; Activity (Sagittaria latifolia [20]): inactive
c1ccc2[nH]c(CSc3nnc(-c4ccncc4)s3)nc2c1	inactive	inactive	inactive	inactive	inactive	inactive	inactive	inactive	inactive	inactive	inactive	inactive	inactive	inactive	inactive	21.3%	inactive	inactive	inactive	inactive	Activity (Echinochloa crus-galli [17]): inactive; Activity (Culex pipiens pallens): Active; Activity (Echinochloa crus-galli [18]): inactive; Activity (Schoenoplectus acutus [19]): inactive; inhibition of growth at 500 ppm (Helminthosporium): 54.5%; Activity (Sagittaria latifolia [20]): inactive
Cc1ccc2[nH]c(CSc3nc4ccccc4[nH]3)nc2c1	inactive	inactive	inactive	inactive	inactive	inactive	inactive	inactive	inactive	inactive	inactive	inactive	inactive	inactive	inactive	61.3%	inactive	inactive	inactive	inactive	Activity (Echinochloa crus-galli [17]): inactive; Activity (Culex pipiens pallens): Active; Activity (Echinochloa crus-galli [18]): inactive; Activity (Schoenoplectus acutus [19]): inactive; inhibition of growth at 500 ppm (Helminthosporium): 81.3%; Activity (Sagittaria latifolia [20]): inactive
c1ccc(-c2nnc(SCc3nc4ccccc4[nH]3)s2)cc1	inactive	inactive	inactive	inactive	inactive	inactive	inactive	inactive	inactive	inactive	inactive	inactive	inactive	inactive	inactive	69.8%	inactive	inactive	inactive	inactive	Activity (Echinochloa crus-galli [17]): inactive; Activity (Culex pipiens pallens): Active; Activity (Echinochloa crus-galli [18]): inactive; Activity (Schoenoplectus acutus [19]): inactive; inhibition of growth at 500 ppm (Helminthosporium): 74.3%; Activity (Sagittaria latifolia [20]): inactive
